Data published in ChEMBL document CHEMBL1145212, “Fluorinated diaryl sulfides as serotonin transporter ligands: synthesis, structure-activity relationship study, and in vivo evaluation of fluorine-18-labeled compounds as PET imaging agents” (J Med Chem, 2005).

Tests used:
[1] = tested on: Rattus norvegicus; assay: Biodistribution of [18F]AFP in rat hypothalamus at 120 min postinjection in vivo; assay type: ADME, organism-based; conditions: 2 h
[2] = tested on: Rattus norvegicus; assay: Biodistribution of [18F]AFP in rat frontal cortex at 10 min postinjection in vivo; assay type: ADME, organism-based
[3] = tested on: Rattus norvegicus; assay: Biodistribution of [18F]-AFP in rat frontal cortex at 30 min postinjection in vivo; assay type: ADME, organism-based; conditions: 0.5 h
Method in brief: (§1)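 Male Sprague-Dawley rats, three per time point, received the F-18 radioligand in saline (~20 µCi per rat at injection) by tail vein. Under CO2 anesthesia they were decapitated at 10, 30, 60, 90 or 120 min. Blood and dissected brain regions were weighed and gamma counted. Activity was decay-corrected, and injected dose was corrected for tail residual activity. Uptake was expressed as %ID/g versus injectate standards, mean ± SD.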

[4] = tested on: Rattus norvegicus; assay: Biodistribution of [18F]-AFP in rat frontal cortex at 60 min postinjection in vivo; assay type: ADME, organism-based; conditions: 1 h; method in brief: as §1
[5] = tested on: Rattus norvegicus; assay: Biodistribution of [18F]AFP in rat frontal cortex at 90 min postinjection in vivo; assay type: ADME, organism-based; conditions: 1.5 h
[6] = tested on: Rattus norvegicus; assay: Biodistribution of [18F]AFP in rat frontal cortex at 120 min postinjection in vivo; assay type: ADME, organism-based; conditions: 2 h
[7] = tested on: Rattus norvegicus; assay: Biodistribution of [18F]AFP in rat blood at 30 min postinjection in vivo; assay type: ADME, organism-based; conditions: 0.5 h
[8] = tested on: Rattus norvegicus; assay: Biodistribution of [18F]AFP in rat blood at 60 min postinjection in vivo; assay type: ADME, organism-based; conditions: 1 h
[9] = tested on: Rattus norvegicus; assay: Biodistribution of [18F]AFP in rat blood at 90 min postinjection in vivo; assay type: ADME, organism-based; conditions: 1.5 h
[10] = tested on: Rattus norvegicus; assay: Biodistribution of [18F]AFP in rat striatum 60 min postinjection in vivo; assay type: ADME, organism-based; conditions: 1 h
[11] = tested on: Rattus norvegicus; assay: Biodistribution of [18F]-AFP in rat blood at 120 min postinjection in vivo; assay type: ADME, organism-based; conditions: 2 h; method in brief: as §1
[12] = tested on: Rattus norvegicus; assay: Biodistribution of [18F]AFP in rat striatum at 10 min postinjection in vivo; assay type: ADME, organism-based
[13] = tested on: Rattus norvegicus; assay: Biodistribution of [18F]AFP in rat striatum at 30 min postinjection in vivo; assay type: ADME, organism-based; conditions: 0.5 h
[14] = organism: Rattus norvegicus; assay: Specific binding of [18F]AFA in striatum of rat pretreated with compound 7f; n=3; assay type: functional
[15] = organism: Rattus norvegicus; assay: Specific binding of [18F]AFA in thalamus of rat pretreated with compound 7f; n=3; assay type: functional
[16] = organism: Rattus norvegicus; assay: Specific binding of [18F]AFA in hippocampus of rat pretreated with compound 7f; n=3; assay type: functional
[17] = organism: Rattus norvegicus; assay: Specific binding of [18F]AFA in hypothalamus of rat pretreated with compound 7f; n=3; assay type: functional
[18] = organism: Rattus norvegicus; assay: Specific binding of [18F]-AFA in frontal cortex of rat pretreated with compound 7f; n=3; assay type: functional
[19] = tested on: Rattus norvegicus; assay: Biodistribution of [18F]AFP in rat hypothalamus at 30 min postinjection in vivo; assay type: ADME, organism-based; conditions: 0.5 h
[20] = tested on: Rattus norvegicus; assay: Biodistribution of [18F]AFP in rat hypothalamus at 60 min postinjection in vivo; assay type: ADME, organism-based; conditions: 1 h
[21] = tested on: Rattus norvegicus; assay: Biodistribution of [18F]AFP in rat hypothalamus at 90 min postinjection in vivo; assay type: ADME, organism-based; conditions: 1.5 h
[22] = tested on: Rattus norvegicus; assay: Biodistribution of [18F]AFP in rat blood at 10 min postinjection in vivo; assay type: ADME, organism-based
[23] = tested on: Rattus norvegicus; assay: Biodistribution of [18F]-AFP in rat cerebellum at 30 min postinjection in vivo; assay type: ADME, organism-based; conditions: 0.5 h; method in brief: as §1
[24] = tested on: Rattus norvegicus; assay: Biodistribution of [18F]AFP in rat cerebellum at 60 min postinjection in vivo; assay type: ADME, organism-based; conditions: 1 h
[25] = tested on: Rattus norvegicus; assay: Biodistribution of [18F]AFP in rat cerebellum at 90 min postinjection in vivo; assay type: ADME, organism-based; conditions: 1.5 h
[26] = tested on: Rattus norvegicus; assay: Biodistribution of [18F]AFP in rat cerebellum at 120 min postinjection in vivo; assay type: ADME, organism-based; conditions: 2 h
[27] = tested on: Rattus norvegicus; assay: Biodistribution of [18F]-AFP in rat hippocampus at 10 min postinjection in vivo; assay type: ADME, organism-based; method in brief: as §1
[28] = tested on: Rattus norvegicus; assay: Biodistribution of [18F]AFP in rat hippocampus at 30 min postinjection in vivo; assay type: ADME, organism-based; conditions: 0.5 h
[29] = tested on: Rattus norvegicus; assay: Biodistribution of [18F]-AFP in rat hippocampus at 60 min postinjection in vivo; assay type: ADME, organism-based; conditions: 1 h; method in brief: as §1
[30] = tested on: Rattus norvegicus; assay: Biodistribution of [18F]AFP in rat hippocampus at 90 min postinjection in vivo; assay type: ADME, organism-based; conditions: 1.5 h
[31] = tested on: Rattus norvegicus; assay: Biodistribution of [18F]AFP in rat hippocampus at 120 min postinjection in vivo; assay type: ADME, organism-based; conditions: 2 h
[32] = tested on: Rattus norvegicus; assay: Biodistribution of [18F]AFP in rat hypothalamus at 10 min postinjection in vivo; assay type: ADME, organism-based
[33] = tested on: Rattus norvegicus; assay: Biodistribution of [18F]AFP in rat striatum at 90 min postinjection in vivo; assay type: ADME, organism-based; conditions: 1.5 h
[34] = tested on: Rattus norvegicus; assay: Biodistribution of [18F]AFP in rat thalamus at 10 min postinjection in vivo; assay type: ADME, organism-based
[35] = tested on: Rattus norvegicus; assay: Biodistribution of [18F]AFP in rat thalamus at 60 min postinjection in vivo; assay type: ADME, organism-based; conditions: 1 h
[36] = tested on: Rattus norvegicus; assay: Biodistribution of [18F]AFP in rat thalamus at 90 min postinjection in vivo; assay type: ADME, organism-based; conditions: 1.5 h
[37] = tested on: Rattus norvegicus; assay: Biodistribution of [18F]AFP in rat striatum at 120 min postinjection in vivo; assay type: ADME, organism-based; conditions: 2 h
[38] = tested on: Rattus norvegicus; assay: Biodistribution of [18F]AFP in rat thalamus at 120 min postinjection in vivo; assay type: ADME, organism-based; conditions: 2 h
[39] = tested on: Rattus norvegicus; assay: Biodistribution of [18F]AFP in rat thalamus at 30 min postinjection in vivo; assay type: ADME, organism-based; conditions: 0.5 h
[40] = tested on: Rattus norvegicus; assay: Biodistribution of [18F]-AFP in rat cerebellum at 10 min postinjection in vivo; assay type: ADME, organism-based; method in brief: as §1

Biodistribution [1]: 0.1 %ID/g | Biodistribution [2]: 0.47 %ID/g | Biodistribution [3]: 0.21 %ID/g | Biodistribution [4]: 0.12 %ID/g | Biodistribution [5]: 0.05 %ID/g | Biodistribution [6]: 0.08 %ID/g | Biodistribution [7]: 0.15 %ID/g | Biodistribution [8]: 0.14 %ID/g | Biodistribution [9]: 0.08 %ID/g | Biodistribution [10]: 0.11 %ID/g | Biodistribution [11]: 0.04 %ID/g | Biodistribution [12]: 0.41 %ID/g | Biodistribution [13]: 0.21 %ID/g | Biodistribution [19]: 0.21 %ID/g | Biodistribution [20]: 0.13 %ID/g | Biodistribution [21]: 0.1 %ID/g | Biodistribution [22]: 0.18 %ID/g | Biodistribution [23]: 0.14 %ID/g | Biodistribution [24]: 0.07 %ID/g | Biodistribution [25]: 0.03 %ID/g | Biodistribution [26]: 0.03 %ID/g | Biodistribution [27]: 0.36 %ID/g | Biodistribution [28]: 0.19 %ID/g | Biodistribution [29]: 0.13 %ID/g | Biodistribution [30]: 0.07 %ID/g | Biodistribution [31]: 0.08 %ID/g | Biodistribution [32]: 0.42 %ID/g | Biodistribution [33]: 0.08 %ID/g | Biodistribution [34]: 0.44 %ID/g | Biodistribution [35]: 0.16 %ID/g | Biodistribution [36]: 0.1 %ID/g | Biodistribution [37]: 0.08 %ID/g | Biodistribution [38]: 0.1 %ID/g | Biodistribution [39]: 0.28 %ID/g | Biodistribution [40]: 0.31 %ID/g
SMILES: CN(C)Cc1ccccc1Sc1ccc(CCC[18F])cc1N
Specific binding [14]: 0.07 %ID/g | Specific binding [15]: 0.35 %ID/g | Specific binding [16]: 0.03 %ID/g | Specific binding [17]: 0.26 %ID/g | Specific binding [18]: 0.05 %ID/g
